Rows were chosen to be rich in hits. Some 1.9% of all compounds tested hit in one or more screens of this group.
SR-BI HDL uptake: blocks mouse SR-BI lipid uptake from DiI-HDL; ldlA[mSR-BI] CHO cells, DiI-HDL uptake fluorescence, 3 h; 320,000 compounds, 0.96% hits; AID 488896; inhibition, % at 12.5 µM; Q61009;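 active means mean replicate inhibition of at least 70% and a set share of replicates each scoring 70 or more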;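 further: 0% = median of neutral control wells and 100% = median of positive control wells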
Target sequence (Q61009 whole entry, looked up): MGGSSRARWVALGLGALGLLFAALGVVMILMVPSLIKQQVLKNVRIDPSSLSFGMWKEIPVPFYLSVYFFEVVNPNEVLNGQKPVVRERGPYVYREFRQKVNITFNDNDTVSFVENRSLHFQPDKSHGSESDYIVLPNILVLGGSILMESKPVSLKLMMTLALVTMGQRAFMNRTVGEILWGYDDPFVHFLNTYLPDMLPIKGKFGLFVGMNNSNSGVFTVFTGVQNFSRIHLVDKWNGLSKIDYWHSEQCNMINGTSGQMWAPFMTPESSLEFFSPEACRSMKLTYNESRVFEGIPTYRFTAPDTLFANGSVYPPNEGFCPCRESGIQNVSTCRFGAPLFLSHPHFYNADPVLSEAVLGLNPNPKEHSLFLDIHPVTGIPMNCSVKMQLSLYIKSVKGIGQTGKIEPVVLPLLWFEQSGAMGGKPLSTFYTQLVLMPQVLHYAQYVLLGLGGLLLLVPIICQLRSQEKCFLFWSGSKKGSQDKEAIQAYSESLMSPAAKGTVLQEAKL
SR-BI DiI-HDL act: activators of SR-BI mediated HDL lipid uptake. 320,000 compounds, 0.096% hits. CHO ldlA[mSR-BI] cells, DiI-HDL uptake fluorescence, 3 h; 100 = double the neutral-control signal. activation, % at 12.5 µM;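 active means mean replicate activation of at least 60% and every replicate at or above 60%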;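 further: 0% = median plate neutral-control signal and 100% = twice that signal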
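Material: SR-BI-overexpressing, LDLR-lacking CHO cells | Dosing: Single compound concentration, delivered by pin transfer | Probe or stimulus: Labelled HDL, 10 µg/mL | Signal: Bottom-read cell fluorescence after medium removal, ex 550/em 595 nm | Schedule: 3 h, 37 °C | Evaluation: HDL uptake via cellular fluorescence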
Neddyl block: inhibitors of human cullin neddylation. 360,000 compounds, 0.58% hits. P61081+Q13564. inhibition, % at 25 µM. TR-FRET cullin neddylation, biochemical; in the data active means inhibition above about 36%
UBC13 polyUb: human UBC13 polyubiquitination inhibition | inhibition, % at 20 µM | AID 485273 | UBC13 polyubiquitin chain formation, TR-FRET | 330,000 compounds, 0.47% hits | P61088; in the data active means inhibition above about 45%, passing the limit was not always enough
Target sequence (P61088 whole entry, looked up): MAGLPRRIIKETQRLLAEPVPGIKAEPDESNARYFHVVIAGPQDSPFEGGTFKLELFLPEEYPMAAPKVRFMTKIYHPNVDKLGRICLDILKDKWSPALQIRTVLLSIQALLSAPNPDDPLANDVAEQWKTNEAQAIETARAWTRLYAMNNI
Neddyl conf: confirmation of human cullin neddylation inhibitors; AID 652217; 1,800 compounds, 13% hits; calls only at 25 µM; TR-FRET cullin neddylation biochemical assay; shares compounds with Neddyl block; in the data active means inhibition above about 40%;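 further: neddylation substrate is the cullin 1 ring ligase complex with SKP2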
Numbers without * were called inactive; i = inactive; · = no result shown; + = active, no number.

SMILES | SR-BI HDL uptake | SR-BI DiI-HDL act | Neddyl block | UBC13 polyUb | Neddyl conf
NC(=O)NC(CC(=O)NCCc1ccccn1)c1ccccc1Cl (stereo not given) | -10.8 | 10.8 | -1.4 | -0.5 | ·
CCN(CC)c1nc(SCCOC(=O)Nc2ccccc2)nc(N(CC)CC)n1 | 86.7* | -86.7 | -2.1 | -8.2 | ·
N#CC(C#N)=C1c2cc(S(=O)(=O)NCCO)ccc2-c2ccc(S(=O)(=O)NCCO)cc21 | -197.2 | 197.2* | -12.6 | -27.7 | ·
CNC(=S)N/N=C/c1ccc(-c2ccc(Cl)c([N+](=O)[O-])c2)o1 | 54.3 | -54.3 | -22.4 | 3.5 | ·
Cn1c(C(=O)N2CCCC2)cc2c(=O)n(C)c3ccccc3c21 | 2.2 | -2.2 | 3.1 | · | ·
NC(=S)NN=C(c1ccc(Br)cc1)C1CC1 | 78.6* | -78.6 | 13.0 | · | ·
Cc1nn(C)cc1C(C)NC(=O)c1cc(COc2cccc3cnccc23)on1 (stereo not given) | -1.8 | 1.8 | 41.3* | 5.0 | +
Cn1c(=O)c2cc3ccccc3nc2n(C)c1=O | -16.4 | 16.4 | 48.2* | 7.2 | +
COc1ccc(NS(=O)(=O)c2cccc(C(=O)NN=Cc3ccc(O)c(OC)c3)c2)cc1 | 20.8 | -20.8 | 38.2 | -22.0 | ·
CCOC(=O)N1CCN(C(=O)/C(=C/c2ccc(N(C)C)cc2)NC(=O)c2ccccc2)CC1 | 2.6 | -2.6 | 17.7 | -6.4 | ·
CCCCN(C(=O)C1CC(=O)N(Cc2ccc(C)cc2)C1)c1c(N)n(CC(C)C)c(=O)[nH]c1=O (stereo not given) | -5.3 | 5.3 | -5.1 | -9.2 | ·
COc1ccc(C2CC(c3cccs3)=NN2C(=O)CSC2=NCCS2)cc1 (stereo not given) | -2.1 | 2.1 | 43.2* | 12.3 | i
COc1ccc(/C=N/NC(=O)c2ccc(N(C)S(=O)(=O)c3ccccc3)cc2)c(OC)c1 | 64.3 | -64.3 | 43.4* | 2.1 | i
O=C(Nc1ccccc1)N1N=C(c2cccs2)CC1c1cccs1 (stereo not given) | -8.9 | 8.9 | 40.1* | -1.2 | i
C=CCn1c(=O)c(C(=O)Nc2ccccc2C(=O)OCC)c(O)c2ccccc21 | 2.1 | -2.1 | 37.5 | 24.3 | ·
COc1ccc(/C=N/N2CCN(c3ccccc3OC)CC2)cc1OC | 38.5 | -38.5 | 0.3 | 4.4 | ·
CC(Oc1ccc(C#N)cc1)C(=O)N1CC=C(c2ccccc2)CC1 (stereo not given) | -8.2 | 8.2 | -4.8 | 4.9 | ·
Cc1cc(C)c(OCC(=O)N(Cc2ccccc2)C2CCS(=O)(=O)C2)c(C)c1 (stereo not given) | 19.6 | -19.6 | 3.8 | 2.4 | ·
COCCNC(=O)C(c1ccc(C)o1)N(C(=O)c1snc(C(N)=O)c1N)c1ccc(C)c(C)c1 (stereo not given) | -13.5 | 13.5 | 28.1 | 40.3 | ·
COc1ccccc1-c1csc(C(O)(c2ccccc2)C(F)(F)F)n1 (stereo not given) | · | · | -6.5 | · | ·
COc1ccc(-c2cc(C(=O)Nc3ccccc3SC)no2)cc1OC | 13.6 | -13.6 | 41.9* | 0.8 | i
C=CCNC(=O)c1c(Cl)cnn1-c1ccc(C)cc1 | -9.2 | 9.2 | -24.5 | -7.4 | ·
O=C1NC(c2ccc3c(c2)OCO3)Oc2ccccc21 (stereo not given) | -25.2 | 25.2 | 42.2* | 4.8 | i
CSc1ccccc1OCc1cc(C(=O)NCCn2nc(C)cc2C)no1 | 71.8* | -71.8 | -2.3 | -6.9 | ·
Nc1c2c(nc3ccn(Cc4ccccc4)c(=O)c13)CCC2 | -7.3 | 7.3 | 38.8* | 16.6 | ·
SMILES | SR-BI HDL uptake | SR-BI DiI-HDL act | Neddyl block | UBC13 polyUb | Neddyl conf
O=C(Nc1ccc(N2CCCC2)cc1)c1ccc(Br)cc1 | 75.8* | -75.8 | 17.0 | 1.9 | ·
CCCCn1c2nc3ccccc3nc2c2c(=O)n(-c3ccccc3)cnc21 | 40.0 | -40.0 | 47.1* | 0.2 | i
COc1ccc(-c2nc3c4ccccc4ccn3c2CN2CCCCC2)cc1OC | · | · | 42.5* | -4.8 | i
Cc1ccc2[nH]c3c(Cl)ncnc3c2c1 | 10.0 | -10.0 | · | 9.1 | ·
CCN1C(=NCCc2ccccn2)N[C@@H](c2cccc(C(F)(F)F)c2)C(C(=O)OC)=C1C | 5.2 | -5.2 | -13.5 | 14.4 | ·
C[C@@H]1CC=C[C@H]2[C@H]1C(=O)N(Cc1ccccc1)[C@H]2c1ccc(/C=C/c2ccccc2)cc1F | 3.4 | -3.4 | 42.2* | -1.8 | ·
COc1ccc2cc(C(=O)C3CCCN(Cc4cnc(N5CCOCC5)s4)C3)ccc2c1 (stereo not given) | -3.1 | 3.1 | 42.2* | 14.7 | i
O=C(NCc1ccccc1)c1cc(C2COCCN2C(=O)c2ccc(Cl)cc2)on1 (stereo not given) | · | · | 10.3 | · | ·
CCOC(=O)N1CCN(S(=O)(=O)c2ccc3c4c(cccc24)C(=O)N3)CC1 | -9.5 | 9.5 | 52.3* | 0.4 | +
Cc1nc2ccc(C(=O)Nc3cccc(OCC(=O)N(C)C)c3)cn2c1N(C)CC1CCCCC1 | · | · | 7.4 | · | ·
Cc1ccc(OCC(=O)Nc2ccc(CN3CCOCC3)cc2)cc1C | 19.9 | -19.9 | 10.1 | 2.0 | ·
CCCCn1c(=O)nc2n(-c3ccc(C)cc3)c3ccccc3cc-2c1=O | 15.4 | -15.4 | 12.5 | 19.3 | ·
CN(CCO)S(=O)(=O)c1ccc2c(c1)C(=NO)c1cc(S(=O)(=O)N(C)CCO)ccc1-2 | 23.8 | -23.8 | 49.4* | -0.9 | i
COc1ccc(N2C(=O)c3ccccc3NC23CCCCC3)cc1 | 4.6 | -4.6 | 41.3* | 16.5 | ·
O=C(Nc1ccccc1)c1nc[nH]c1C(=O)NCc1ccccc1 | -1.2 | 1.2 | -4.6 | 6.0 | ·
Cc1c(C)c2ccc(OCC(=O)Nc3ccc(CN4CCOCC4)cc3)cc2oc1=O | 32.9 | -32.9 | 52.2* | 11.8 | i
O=CN1CCN(C=O)C(O)C1O (stereo not given) | -12.8 | 12.8 | 0.7 | · | ·
CC(C)c1ccc(/C=C/C(=O)NC(=S)Nc2ccc(CN3CCOCC3)cc2)cc1 | 46.3 | -46.3 | 40.2* | 5.2 | i
N#Cc1cccc(N2[C@@H](Cc3cc4ccccc4n3Cc3ccccc3)COC[C@H]2Cc2ccc3ccccc3c2)c1 | · | · | 11.8 | · | ·
Oc1cnc2ccccc2c1CN1CCOCC1 | 6.3 | -6.3 | 41.5* | 6.6 | i
CN(C)CCCNC(=O)C[C@H]1C[C@H](C(=O)N2CCCCC2)[C@@]2(C)c3[nH]c4cc(-c5ccco5)ccc4c3CCN2C1=O | 16.0 | -16.0 | 47.7* | · | i
COc1cc(NC(=O)c2cc(-c3ccco3)on2)c(OC)cc1Cl | 12.1 | -12.1 | 40.9* | 21.4 | i
CN1CCn2cnc(C(=O)N[C@@H](Cc3ccccc3)C(=O)OC(C)(C)C)c2C1=O | · | · | 3.5 | · | ·
COc1ccc(Cl)cc1Nc1nc(NCCO)nc(N2CCCC2)n1 | 28.6 | -28.7 | -13.4 | 8.1 | ·
COc1ccc(-c2cc(C(=O)N3CCCC3)c3ccccc3n2)cc1OC | 16.5 | -16.5 | 32.5 | -1.2 | ·
N#CC1=C(N)N(c2ccc(Br)cc2)C2=C(C(=O)CCC2)C1c1cccnc1 (stereo not given) | 12.2 | -12.2 | 42.3* | -11.6 | i
O=C(NCCc1ccc(Cl)cc1)C1CCCN(c2ncnc3c2nc2n3CCCCC2)C1 (stereo not given) | 4.4 | -4.4 | -2.2 | 5.5 | ·
CCOc1ccc(OCCOC(=O)CN2C(=O)NC3(CCCC3)C2=O)cc1 | 2.4 | -2.4 | 2.2 | -0.9 | ·

Screening data as filed in PubChem BioAssay.
